Active and inactive are the calls of the source. The calls are words filed in the database; no cut-off is given here.
Experiments:
Feline coronavirus = experiment: Antiviral activity against Feline coronavirus assessed as inhibition of virus-induced cytopathicity by cell based assay; assay type: functional, organism-based; conditions: Alphacoronavirus 1
[1] = Cytotoxicity against human HuH5.2 cells; assay type: cell-based, Huh-5-2
Human respirovirus 3 = experiment: Antiviral activity against Parainfluenza 3 virus assessed as inhibition of virus-induced cytopathicity by cell based assay; assay type: functional, organism-based
Vaccinia virus [2] = experiment: Antiviral activity against Vaccinia virus lederle infected in human HEL cells assessed as inhibition of virus-induced cytopathicity; assay type: functional, organism-based; conditions: Orthopoxvirus vaccinia
[3] = Cytotoxicity against human HeLa cells; assay type: cell-based
Method in brief: (§1)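 MDCK, HEL and HeLa cultures run alongside the cytopathicity assays received graded compound levels up to 100 μM. Toxicity was scored as the minimum cytotoxic concentration, the lowest level causing a microscopically detectable change in cell morphology.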

Human alphaherpesvirus 1 [4] = experiment: Antiviral activity against thymidine kinase deficient ACV resistant Herpes simplex virus 1 KOS assessed as inhibition of virus-induced cytopathicity by cell based assay; assay type: functional, organism-based; conditions: Human alphaherpesvirus 1, KOS
[5] = test system: Human immunodeficiency virus 1; experiment: Antiviral activity against HIV1 3B infected in human CEM cells assessed as inhibition of syncytia formation after 4 days; assay type: functional, organism-based; conditions: Human immunodeficiency virus 1, 3B, CCRF-CEM, 96 h
Method in brief: (§2)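 Human CEM cells (~3 × 10^5 cells/mL) were infected with ~100 CCID50/mL of HIV-1(IIIB) or HIV-2(ROD) and seeded with compound dilutions. After 4 days at 37 °C, syncytia formation was scored microscopically.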

[6] = test system: Mammalian orthoreovirus 1; experiment: Antiviral activity against Reovirus 1 assessed as inhibition of virus-induced cytopathicity by cell based assay; assay type: functional, organism-based
[7] = Cytotoxicity against human HEL cells; assay type: cell-based; method in brief: as §1
[8] = Cytotoxicity against MDCK cells; assay type: cell-based, Canis lupus familiaris; conditions: dog; method in brief: as §1
Influenza B virus [9] = experiment: Antiviral activity against Influenza B virus infected in MDCK cells assessed as inhibition of virus-induced cytopathicity; assay type: functional, organism-based
Sindbis virus = experiment: Antiviral activity against Sindbis virus assessed as inhibition of virus-induced cytopathicity by cell based assay; assay type: functional, organism-based
Influenza A virus [10] = experiment: Antiviral activity against Influenza A virus H3N2 infected in MDCK cells assessed as inhibition of virus-induced cytopathicity; assay type: functional, organism-based
Hepatitis C virus = experiment: Antiviral activity against HCV infected in human HuH5.2 cells carrying subgenomic HCV replicon assessed as inhibition of replicon replication by luciferase reporter gene assay; assay type: functional, organism-based, Hepacivirus hominis; conditions: Huh-5-2
Method in brief: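 Huh 5-2 cells are Huh 7 cells carrying the subgenomic replicon I389luc-ubi-neo/NS3-3′/5.1. They were maintained in DMEM with 10% heat-inactivated FCS, non-essential amino acids, penicillin/streptomycin and 250 μg/mL G418. Cells were seeded at 5 × 10^3 cells/well in medium without G418 and exposed to compound.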

[11] = test system: Human immunodeficiency virus 2; experiment: Antiviral activity against HIV2 ROD infected in human CEM cells assessed as inhibition of syncytia formation after 4 days; assay type: functional, organism-based; conditions: Human immunodeficiency virus 2, ISOLATE ROD, CCRF-CEM, 96 h; method in brief: as §2
Human alphaherpesvirus 1 [12] = experiment: Antiviral activity against Herpes simplex virus 1 KOS assessed as inhibition of virus-induced cytopathicity by cell based assay; assay type: functional, organism-based; conditions: Human alphaherpesvirus 1, KOS
Cytomegalovirus = experiment: Antiviral activity against Cytomegalovirus assessed as inhibition of virus-induced cytopathicity by cell based assay; assay type: functional, organism-based; conditions: Human betaherpesvirus 5
[13] = test system: Respiratory syncytial virus; experiment: Antiviral activity against Respiratory syncytial virus Long infected in human HeLa cells assessed as inhibition of virus-induced cytopathicity; assay type: functional, organism-based
Human alphaherpesvirus 2 = experiment: Antiviral activity against Herpes simplex virus 2 assessed as inhibition of virus-induced cytopathicity by cell based assay; assay type: functional, organism-based
Punta Toro virus [14] = experiment: Ratio of compound EC50 over ribavirin antiviral EC50 for Punta Toro virus; assay type: functional
Coxsackievirus B4 = experiment: Antiviral activity against Coxsackievirus B4 assessed as inhibition of virus-induced cytopathicity by cell based assay; assay type: functional, organism-based; conditions: Enterovirus B
Felid alphaherpesvirus 1 = experiment: Antiviral activity against Feline herpes virus assessed as inhibition of virus-induced cytopathicity by cell based assay; assay type: functional, organism-based
Vaccinia virus [15] = experiment: Ratio of compound EC50 over ribavirin EC50 for Vaccinia virus lederle; assay type: functional, Orthopoxvirus vaccinia
[16] = test system: Vesicular stomatitis virus; experiment: Antiviral activity against Vesicular stomatitis virus infected in human HeLa cells assessed as inhibition of virus-induced cytopathicity; assay type: functional, organism-based
Punta Toro virus [17] = experiment: Antiviral activity against Punta Toro virus infected in african green monkey Vero cells assessed as inhibition of virus-induced cytopathicity; assay type: functional, organism-based
Influenza B virus [18] = experiment: Antiviral activity against Influenza B virus infected in MDCK cells assessed as inhibition of virus-induced cytopathicity at 100 uM; assay type: functional, organism-based
Influenza A virus [19] = experiment: Antiviral activity against Influenza A virus H3N2 infected in MDCK cells assessed as inhibition of virus-induced cytopathicity at 100 uM; assay type: functional, organism-based
[20] = test system: Respiratory syncytial virus; experiment: Antiviral activity against Respiratory syncytial virus Long infected in human HeLa cells assessed as inhibition of virus-induced cytopathicity at 100 uM; assay type: functional, organism-based
Method in brief: (§3)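 Confluent monolayers (Vero for Punta Toro, HeLa for RSV strain Long) were infected with 100 CCID50 of virus. After 1–2 h adsorption, residual virus was removed and cells were incubated with the compound, 100 μM being the highest level tested. Cytopathicity was scored when untreated infected controls reached full cytopathic effect.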

[21] = test system: Vesicular stomatitis virus; experiment: Antiviral activity against Vesicular stomatitis virus infected in human HeLa cells assessed as inhibition of virus-induced cytopathicity at 100 uM; assay type: functional, organism-based
Vaccinia virus [22] = experiment: Antiviral activity against Vaccinia virus lederle infected in human HEL cells assessed as inhibition of virus-induced cytopathicity at 100 uM; assay type: functional, organism-based; conditions: Orthopoxvirus vaccinia
Punta Toro virus [23] = experiment: Antiviral activity against Punta Toro virus infected in african green monkey Vero cells assessed as inhibition of virus-induced cytopathicity at 100 uM; assay type: functional, organism-based; method in brief: as §3

Compound | EC50 (Feline coronavirus) [µM] | MCC [1] [µM] | EC50 (Human respirovirus 3) [µM] | EC50 (Vaccinia virus [2]) [µM] | MCC [3] [µM] | EC50 (Human alphaherpesvirus 1 [4]) [µM] | EC50 [5] [µM] | EC50 [6] [µM] | MCC [7] [µM] | MCC [8] [µM] | EC50 (Influenza B virus [9]) [µM] | EC50 (Sindbis virus) [µM] | EC50 (Influenza A virus [10]) [µM] | EC50 [11] [µM] | EC50 (Human alphaherpesvirus 1 [12]) [µM] | EC50 (Cytomegalovirus) [µM] | EC50 [13] [µM] | EC50 (Human alphaherpesvirus 2) [µM] | EC50 (Coxsackievirus B4) [µM] | EC50 (Felid alphaherpesvirus 1) [µM] | also measured
NC(=O)c1ncn([C@@H]2O[C@H](COP(=O)(NCC(=O)OCc3ccccc3)Oc3cccc4ccccc34)[C@@H](O)[C@H]2O)n1 (stereo not given in full) | > 100 | > 100 | > 100 | 20 | > 100 | > 100 | > 100 | > 100 | > 100 | > 100 | > 20 | > 100 | > 20 | > 100 | > 100 | > 100 | 58 | > 100 | > 100 | > 100 | MCC (Hepatitis C virus): > 100 µM; Ratio (Punta Toro virus [14]): 3; Ratio (Vaccinia virus [15]): 3
C[C@H](NP(=O)(OC[C@H]1O[C@@H](n2cnc(C(N)=O)n2)[C@H](O)[C@@H]1O)Oc1cccc2ccccc12)C(=O)OCc1ccccc1 (stereo not given in full) | > 100 | > 100 | > 100 | 100 | > 100 | > 100 | > 100 | > 100 | > 100 | > 100 | 14 | > 100 | 18 | > 100 | > 100 | > 100 | 45 | > 100 | > 100 | > 100 | EC50 (Hepatitis C virus): 68 µM; EC50 [16]: 20 µM
NC(=O)c1ncn([C@@H]2O[C@H](CO)[C@@H](O)[C@H]2O)n1 [RIBAVIRIN] |  | > 100 |  |  | > 100 |  |  |  | > 100 | > 100 |  |  |  |  |  |  | 19 |  |  |  | EC50 (Punta Toro virus [17]): 183 µM; EC50 (Hepatitis C virus): 87 µM
NC(=O)c1ncn([C@@H]2O[C@H](COP(=O)(N[C@@H](Cc3ccccc3)C(=O)OCc3ccccc3)Oc3cccc4ccccc34)[C@@H](O)[C@H]2O)n1 (stereo not given in full) | > 100 | > 100 | > 100 | 100 | > 100 | > 100 | > 100 | > 100 | > 100 | > 100 | > 100 | > 100 | > 100 | > 100 | > 100 | > 100 | > 20 | > 100 | > 100 | > 100 | inhibition (Influenza B virus [18]): inactive; inhibition (Influenza A virus [19]): inactive; inhibition [20]: inactive; EC50 (Hepatitis C virus): > 70 µM; inhibition [21]: inactive; inhibition (Vaccinia virus [22]): inactive; inhibition (Punta Toro virus [23]): inactive; EC50 [16]: > 20 µM

— ChEMBL document CHEMBL1156333 (Bioorg Med Chem, 2010)
